Data taken from ChEMBL document CHEMBL1159121, “Synthesis, in vitro structure-activity relationship, and in vivo studies of 2-arylthiazolidine-4-carboxylic acid amides as anticancer agents” (Bioorg Med Chem, 2010).
Activity calls are given as the source filed them. No cut-off for these calls is given here.

Columns and labels:
HOP-62 = assay: Growth inhibition of human HOP62 cells; type: functional; settings: for CC50: read-out: LC50 (the source's name)
NCI-H23 = assay: Growth inhibition of human NCI-H23 cells; type: functional; settings: for CC50: read-out: LC50 (the source's name)
NCI-H460 = assay: Growth inhibition of human NCI-H460 cells; type: functional; settings: for CC50: read-out: LC50 (the source's name)
COLO 205 = assay: Growth inhibition of human COLO205 cells; type: functional; settings: for CC50: read-out: LC50 (the source's name)
M14 = assay: Growth inhibition of human M14 cells; type: functional; settings: for CC50: read-out: LC50 (the source's name)
UACC-257 = assay: Growth inhibition of human UACC257 cells; type: functional; settings: for CC50: read-out: LC50 (the source's name)
IGROV-1 = assay: Growth inhibition of human IGROV1 cells; type: functional; settings: for CC50: read-out: LC50 (the source's name)
OVCAR-4 = assay: Growth inhibition of human OVCAR4 cells; type: functional; settings: for CC50: read-out: LC50 (the source's name)
SK-OV-3 = assay: Growth inhibition of human SKOV3 cells; type: functional; settings: for CC50: read-out: LC50 (the source's name)
A498 = assay: Growth inhibition of human A498 cells; type: functional; settings: for CC50: read-out: LC50 (the source's name)
TK-10 = assay: Growth inhibition of human TK10 cells; type: functional; settings: for CC50: read-out: LC50 (the source's name)
BT-549 = assay: Growth inhibition of human BT549 cells; type: functional; settings: for CC50: read-out: LC50 (the source's name)
K562 = assay: Growth inhibition of human K562 cells; type: functional
KM12 = assay: Growth inhibition of human KM12 cells; type: functional
Malme-3M = assay: Growth inhibition of human MALME-3M cells; type: functional
SK-MEL-2 = assay: Growth inhibition of human SK-MEL-2 cells; type: functional
MCF7 = assay: Growth inhibition of human MCF7 cells; type: functional
T47D = assay: Growth inhibition of human T47D cells; type: functional
MDA-MB-468 = assay: Growth inhibition of human MDA-MB-468 cells; type: functional
Mus musculus = assay: Toxicity in ip dosed athymic nude mouse assessed as body weight loss; type: organism-based; settings: in vivo
Summary of the method: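 Male athymic nude mice (4–5 weeks) given subcutaneous A375 cells in Matrigel (1:1). At about 150 mm3, near day 7, split into groups of n = 8. Dosed at 5 or 10 mg/kg in 80% Tween 80/20% Captex 200, injected once daily for 22 days. Vehicle (intraperitoneal) and DTIC 60 mg/kg controls. Body weight and activity monitored throughout.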

A-375 [1] = assay: Cell cycle arrest in human A375 cells by assessed as increase in accumulation at subG1 phase […] by flow cytometry; type: functional, cell-based
LNCaP [2] = assay: Cell cycle arrest in human LNCAP cells by assessed as increase in accumulation at subG1 phase […] by flow cytometry; type: functional, cell-based
A-375 [3] = assay: Inhibition of human A375 cells colony formation at 2 uM after 7 days by colony-formation assay; type: functional, cell-based
A-375 [4] = assay: Inhibition of human A375 cells colony formation at 20 uM after 7 days by colony-formation assay; type: functional; settings: A-375, 168 h
A-375 [5] = assay: Inhibition of human A375 cells colony formation at 100 uM after 7 days by colony-formation assay; type: functional, cell-based
[6] = Toxicity in mouse assessed as maximum tolerated dose; type: organism-based; settings: in vivo
Summary of the method: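 Tolerability was determined in ICR mice, with the compound formulated in a co-solvent of 80% Tween 80 and 20% Captex 200.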

A-375 [7] = assay: Antitumor activity against human A375 cells xenografted in athymic nude mouse assessed as tumor growth inhibition at 5 mg/kg, ip once daily administered 7 days after inoculation for 22 days; type: functional; design: scale not given: the % may be the effect or the level left; settings: route intraperitoneal
Summary of the method: (§1)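 Male athymic nude mice, 4–5 weeks old, received 2.5 × 10^6 A375 cells (FBS-free DMEM mixed 1:1 with Matrigel) subcutaneously in the right dorsal flank. At about 150 mm3 (~day 7), mice were grouped by tumor size (n = 8). Drug in 80% Tween 80/20% Captex 200 was injected daily, with vehicle controls i.p. Calipers twice weekly (a×b²×0.5); % reduction at day 22 = 100×[(T–T0)/(C–C0)]. Body weight tracked.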

A-375 [8] = assay: Antitumor activity against human A375 cells xenografted in athymic nude mouse assessed as tumor growth inhibition at 10 mg/kg, ip once daily administered 7 days after inoculation for 22 days; type: functional; design: scale not given: the % may be the effect or the level left; settings: route intraperitoneal; summary of the method: as §1
A-375 [9] = assay: Antitumor activity against human A375 cells xenografted in athymic nude mouse assessed as tumor growth inhibition at 60 mg/kg, ip once daily administered 7 days after inoculation for 22 days; type: functional; design: scale not given: the % may be the effect or the level left; settings: route intraperitoneal
Summary of the method: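 Male athymic nude mice, 4–5 weeks old, injected subcutaneously in the right flank with A375 cells (5 × 10^7/mL, 100 μL, 1:1 Matrigel). Grouped at about 150 mm3 (~day 7), n = 8. DTIC in saline given ip once daily. Caliper volume a×b²×0.5 measured twice weekly; % reduction 100×[(T–T0)/(C–C0)] at day 22. Body weight monitored.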

[10] = Growth inhibition of human […] cells; type: functional; settings: for CC50: read-out: LC50 (the source's name)
HOP-92 = assay: Growth inhibition of human HOP92 cells; type: functional
CAKI-1 = assay: Growth inhibition of human Caki1 cells; type: functional
[11] = Selectivity ratio of IC50 for human fibroblasts to IC50 for human melanoma cells; type: ADME; settings: human fibroblasts and human melanoma cells, read-out: Ratio IC50
DU-145 = assay: Antiproliferative activity against human DU145 cells after 96 hrs by SRB assay; type: functional, cell-based; settings: DU-145, 96 h
Summary of the method: (§2)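 Prostate lines in RPMI1640/10% FBS; RH7777 in DMEM/10% FBS. Cells TCA-fixed, stained with 0.4% SRB, absorbance read at 540 nm. IC50 from nonlinear regression of % survival against concentration.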

PC-3 = assay: Antiproliferative activity against human PC3 cells after 96 hrs by SRB assay; type: functional, cell-based; settings: PC-3, 96 h
LNCaP [12] = assay: Antiproliferative activity against human LNCAP cells after 96 hrs by SRB assay; type: functional, cell-based; summary of the method: as §2
PPC-1 = assay: Antiproliferative activity against human PPC1 cells after 96 hrs by SRB assay; type: functional, cell-based; settings: PPC-1, 96 h; summary of the method: as §2
[13] = read-out: LC50 (the source's name)

With CCCCCCCCCCCCCCCCNC(=O)[C@@H]1CSC(c2ccc(NC(C)=O)cc2)N1 (mixture of isomers) the GI50 (HOP-62) was 200 nM, the TGI (HOP-62) was 380 nM and the CC50 (HOP-62) was 700 nM. The GI50 (NCI-H23) was 320 nM, the TGI (NCI-H23) was 1050 nM and the CC50 (NCI-H23) was 4860 nM. For the same molecule, the GI50 (NCI-H460) was 190 nM, the TGI (NCI-H460) was 390 nM and the CC50 (NCI-H460) was 790 nM. The GI50 (COLO 205) was 1910 nM, the CC50 (COLO 205) was > 100000 nM and the GI50 (M14) was 170 nM. The TGI (M14) was 330 nM, the CC50 (M14) was 620 nM and the GI50 (UACC-257) was 1480 nM. For the same molecule, the TGI (UACC-257) was 3160 nM, the CC50 (UACC-257) was 6710 nM and the GI50 (IGROV-1) was 170 nM. The TGI (IGROV-1) was 340 nM, the CC50 (IGROV-1) was 650 nM and the GI50 (OVCAR-4) was 230 nM. It also gave a TGI (OVCAR-4) of 490 nM, a CC50 (OVCAR-4) of 120 nM and a GI50 (SK-OV-3) of 380 nM. It also gave a TGI (SK-OV-3) of 1130 nM, a CC50 (SK-OV-3) of 3480 nM and a GI50 (A498) of 940 nM. The TGI (A498) was 2200 nM, the CC50 (A498) was 4970 nM and the GI50 (TK-10) was 650 nM. It also gave a TGI (TK-10) of 2110 nM, a CC50 (TK-10) of 5400 nM and a GI50 (BT-549) of 180 nM. The TGI (BT-549) was 330 nM, the CC50 (BT-549) was 630 nM and the GI50 (K562) was 210 nM. For the same molecule, the TGI (K562) was 430 nM, the CC50 (K562; [13]) was 900 nM and the GI50 (KM12) was 180 nM. The TGI (KM12) was 330 nM, the CC50 (KM12; [13]) was 580 nM and the GI50 (Malme-3M) was 320 nM. For the same molecule, the TGI (Malme-3M) was 1110 nM, the CC50 (Malme-3M; [13]) was 3950 nM and the GI50 (SK-MEL-2) was 250 nM. For the same molecule, the TGI (SK-MEL-2) was 540 nM, the CC50 (SK-MEL-2; [13]) was 1750 nM and the GI50 (MCF7) was 190 nM. The TGI (MCF7) was 380 nM, the CC50 (MCF7; [13]) was 800 nM and the GI50 (T47D) was 240 nM. The TGI (T47D) was 530 nM, the CC50 (T47D; [13]) was 2300 nM and the GI50 (MDA-MB-468) was 220 nM. The TGI (MDA-MB-468) was 510 nM, the CC50 (MDA-MB-468; [13]) was 1540 nM and the Activity (Mus musculus) was “Non-toxic”. The Activity (A-375 [1]) was “Dose-dependent effect”, the Activity (LNCaP [2]) was “Dose-dependent effect” and the Activity (A-375 [3]) was “Active”. The inhibition at 20 µM (A-375 [4]) was 75%, the Activity (A-375 [5]) was “Active” and the MTD [6] was 42 mg/kg. For the same molecule, the Activity (A-375 [7]) was 25%, the Activity (A-375 [8]) was 62% and the Activity (A-375 [9]) was 42%. The GI50 [10] was 220 nM, the TGI [10] was 560 nM and the CC50 [10] was > 100000 nM.
Molecule CCCCCCCCCCCCCCCCCCNC(=O)[C@@H]1CSC(c2ccccc2)N1 (mixture of isomers) has a GI50 (HOP-62) of 1770 nM, a TGI (HOP-62) of 3150 nM and a CC50 (HOP-62) of 5610 nM. For the same molecule, the GI50 (HOP-92) was 2060 nM, the TGI (HOP-92) was 4120 nM and the CC50 (HOP-92; [13]) was 8270 nM. For the same molecule, the GI50 (NCI-H23) was 1840 nM, the TGI (NCI-H23) was 3360 nM and the CC50 (NCI-H23) was 6170 nM. It also gave a GI50 (NCI-H460) of 1410 nM, a TGI (NCI-H460) of 2980 nM and a CC50 (NCI-H460) of 6310 nM. For the same molecule, the GI50 (COLO 205) was 2320 nM, the TGI (COLO 205) was 4980 nM and the CC50 (COLO 205) was 12700 nM. For the same molecule, the GI50 (M14) was 1440 nM, the TGI (M14) was 2750 nM and the CC50 (M14) was 5240 nM. It also gave a GI50 (UACC-257) of 2130 nM, a TGI (UACC-257) of 4230 nM and a CC50 (UACC-257) of 8400 nM. It also gave a GI50 (IGROV-1) of 2300 nM, a TGI (IGROV-1) of 5470 nM and a CC50 (IGROV-1) of 18900 nM. It also gave a GI50 (OVCAR-4) of 2610 nM, a TGI (OVCAR-4) of 5410 nM and a CC50 (OVCAR-4) of 17500 nM. For the same molecule, the GI50 (SK-OV-3) was 2900 nM, the TGI (SK-OV-3) was 5650 nM and the CC50 (SK-OV-3) was 18600 nM. The GI50 (A498) was 2730 nM, the TGI (A498) was 5300 nM and the CC50 (A498) was 11500 nM. For the same molecule, the GI50 (CAKI-1) was 2300 nM, the TGI (CAKI-1) was 4310 nM and the CC50 (CAKI-1; [13]) was 8080 nM. For the same molecule, the GI50 (TK-10) was 7460 nM, the TGI (TK-10) was 29200 nM and the CC50 (TK-10) was > 100000 nM. The GI50 (BT-549) was 840 nM, the TGI (BT-549) was 2060 nM and the CC50 (BT-549) was 4540 nM. For the same molecule, the selectivity ratio [11] was 2.6, the IC50 (DU-145) was 10800 nM and the IC50 (PC-3) was 10000 nM. For the same molecule, the IC50 (LNCaP [12]) was 4200 nM, the IC50 (PPC-1) was 2400 nM and the GI50 [10] was 2120 nM. The TGI [10] was 4630 nM and the CC50 [10] was 11700 nM.
